Compound activity: PubChem BioAssay, several laboratories
HKDC1 inh: HKDC1 hexokinase inhibitors, primary screen, biochemical, fluorescence, uHTS. Q2TB90. recombinant HKDC1, G6PDH/diaphorase resazurin coupled fluorescence. inhibition, % at 20 µM. 340,000 tested, 0.16% active. AID 493160, 2011;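 active = inhibition above about 35% when tested at 20 µM, limit read from the data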
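Test system: HK5 enzyme. Quantity: 5 µg/mL HK5 final. Reagent: glucose and ATP substrates. Schedule: 90 min reaction incubation at room temperature, dark. Technique: resazurin-to-resorufin fluorescence via G6PDH and diaphorase coupling, 525/613 nm. Control set: DMSO wells with and without enzyme mix.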
PfG6PD inh: PfG6PD enzyme inhibitors, primary screen, biochemical, fluorescence intensity, uHTS | AID 504690, 2011 | glucose-6-phosphate dehydrogenase-6-phosphogluconolactonase (Plasmodium falciparum 3D7) | inhibition, % at 20 µM | 350,000 tested, 0.78% active | PfGluPho enzyme, NADPH resazurin-diaphorase fluorescence;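 active = inhibition reaching at least a set limit at 20 µM in the primary screen, cut at about 59% in these data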
Diaph inh CS: diaphorase inhibitors and chemical oxidizers, primary screen, counter-screen for diaphorase-coupled primary assays, biochemical, uHTS, resorufin fluorescence; diaphorase resazurin-to-resorufin fluorescence, NADH, 16 min; bacterial (C. kluyveri) enzyme, not human; inhibition, % at 20 µM; 190,000 tested, 0.69% active;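 active = primary screen inhibition at 20 µM above a set limit, cut at about 50% in these data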
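Benchmarks: positive control wells lacking NADH, neutral wells with DMSO only. System: bacterial diaphorase enzyme (C. kluyveri). Input: 0.14 U/mL diaphorase, enzyme working solution. Detection: resorufin fluorescence, excitation 544 nm, emission 590 nm. Times: 16-min room-temperature incubation before reading.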
G6PDH counter: L. mesenteroides G6PDH inhibitors, counter-screen for G6PDH-coupled screening assays, biochemical, Leuconostoc mesenteroides enzyme; glucose-6-phosphate dehydrogenase [Leuconostoc mesenteroides]; Purified L. mesenteroides G6PDH, diaphorase/resazurin coupled fluorescence, 45 min; inhibition, % at 5 µM; 200,000 tested, 0.12% active; AID 1020, 2008; in the data active = inhibition above about 50%
Tb hexokinase: Trypanosoma brucei hexokinase 1 inhibitors, primary screen, biochemical, G6PDH-coupled NADH absorbance, MLSCN library. inhibition, % at 10 µM. 220,000 tested, 0.11% active. recombinant TbHK1, G6PDH-coupled NADH A340;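 active = inhibition of 50% or more in the single-dose primary screen; inactive = inhibition below 50%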
PfGluPho conf: PfG6PD inhibitors, hit retest, confirmation, biochemical, fluorescence intensity, single concentration | 2,400 tested, 34% active | shares compounds with PfG6PD inh | recombinant PfGluPho, NADPH-diaphorase-resazurin fluorescence | inhibition, % at 20 µM;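 active = inhibition of at least 50% at 20 µM in any single replicate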
Diaphorase 10uM: diaphorase inhibitors and chemical oxidizers, confirmation, counter-screen for P. falciparum G6PD inhibitor project, biochemical, fluorescence intensity, 10 µM NADPH. shares compounds with PfG6PD inh. diaphorase-coupled resazurin reduction, NADPH 10 uM. inhibition, % at 20 µM. 820 tested, 39% active. AID 504862, 2011;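 active = average inhibition reaching 50% or more with the compound at 20 µM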;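 note: resorufin red fluorescence formed as diaphorase reduces resazurin using NADPH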
Diaphorase 30uM: diaphorase inhibitors and chemical oxidizers, confirmation, counter-screen for P. falciparum G6PD inhibitor project, biochemical, fluorescence intensity, 30 µM NADPH; shares compounds with PfG6PD inh; Diaphorase/resazurin coupled assay, resorufin fluorescence; inhibition, % at 20 µM; 820 tested, 29% active;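 active = inhibition averaging 50% or more, tested at 20 µM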
Large screens that a line does not name were inactive (follow-up assays come after a bar, where shown). An excerpt weighted towards active compounds, which were near 1.2% of everything screened.

COc1ccc(/C=N/Nc2ccc([N+](=O)[O-])cc2)cc1Cn1cc([N+](=O)[O-])cn1	none
COc1ccccc1-n1c(=S)[nH]c2c(sc(=S)n2-c2ccccc2C)c1=O	PfG6PD inh 72 | PfGluPho conf inactive
CCC(=O)C1CCCN(C(=O)c2ccc(OC)c(OC3CCN(C(C)=O)CC3)c2)C1 (stereo not drawn)	none (no result: Diaph inh CS, G6PDH counter, Tb hexokinase)
Cn1nc(-c2ccccc2)nc1-c1ccccc1	none (no result: Diaph inh CS, G6PDH counter, Tb hexokinase)
CCN1C(=O)[C@H]2[C@@H](c3ccc(OC)cc3)N[C@]3(CCCN(Cc4ccc(Br)cc4)C3=O)[C@H]2C1=O	none (no result: HKDC1 inh, Diaph inh CS, G6PDH counter, Tb hexokinase)
Cc1ccc2nc(SCC(=O)Nc3ccc4[nH]c(=O)[nH]c4c3)[nH]c2c1	none (no result: Diaph inh CS, G6PDH counter, Tb hexokinase)
O=C1/C(=C/C=C/c2ccco2)SC(=S)N1c1ccc(O)cc1	none (no result: Diaph inh CS, G6PDH counter)
Cc1noc(C)c1CCC(=O)Nc1cc(C(=O)O)ccc1Cl	none (no result: HKDC1 inh, Diaph inh CS, G6PDH counter, Tb hexokinase)
O=C(O)Cc1ccc(-n2cccc2)cc1	none
COc1cc(NC(C)CCc2ccccc2)cc(OC)c1OC (stereo not drawn)	PfG6PD inh 77 (no result: Diaph inh CS, G6PDH counter, Tb hexokinase) | PfGluPho conf 79 | Diaphorase 10uM inactive | Diaphorase 30uM inactive
Cc1c(/C=C/C(=O)c2ccc(C(C)C)cc2)cnn1C	PfG6PD inh 68 | PfGluPho conf inactive
Cc1ccc([N+](=O)[O-])cc1NC(=O)CCc1ccccc1	none
S=C(c1ccc(Br)cc1)N1CCN(Cc2ccccc2)CC1	PfG6PD inh 60 | PfGluPho conf inactive
CC1(C)Cc2c(c(-c3ccco3)nc3sc4c(NCCCO)ncnc4c23)CO1	PfG6PD inh 60 (no result: Diaph inh CS, G6PDH counter) | PfGluPho conf inactive
Cc1c(/C=C/C(=O)c2ccccc2)cnn1C	none
COCCS(=O)(=O)N(Cc1ccc(Br)cc1)[C@@H](C)C(=O)OC	none (no result: Diaph inh CS, G6PDH counter, Tb hexokinase)
Cc1cc(-c2nnc(SCC(=O)Nc3nccs3)o2)no1	none (no result: Diaph inh CS, G6PDH counter)
Cc1csc(=O)n1CCC(=O)OC(C)C(=O)NCc1ccccc1 (stereo not drawn)	none (no result: Diaph inh CS, G6PDH counter, Tb hexokinase)
CCCCn1c(SCC(=O)c2ccc3c(c2)NC(=O)CO3)nc2cc(S(N)(=O)=O)ccc21	PfG6PD inh 61 | PfGluPho conf inactive
Cc1ccccc1-c1ccc(C(=O)Nc2cccc(F)c2)o1	PfG6PD inh 69 | PfGluPho conf inactive
CCCCn1c(SCC(=O)N2CCCC2)nc2cc(S(N)(=O)=O)ccc21	none
CCOc1ccc(NC(=S)Nc2ccc3nsnc3c2)cc1	PfG6PD inh 64, Diaph inh CS 54, G6PDH counter 54 | PfGluPho conf inactive
O=C(Nc1ccccc1C(=O)N/N=C/c1ccco1)c1ccccc1Cl	PfG6PD inh 70 | PfGluPho conf 52 | Diaphorase 10uM 52 | Diaphorase 30uM inactive
Cc1ccc(/C=C/C(=O)N2CCN(S(=O)(=O)c3cccs3)CC2)o1	PfG6PD inh 73 (no result: Diaph inh CS, G6PDH counter) | PfGluPho conf inactive
COc1ccc(NC2=Nc3cccc4cccc2c34)cc1	PfG6PD inh 75 | PfGluPho conf inactive
NC(=S)NN=Cc1nccc2ccccc12	PfG6PD inh 80 (no result: Diaph inh CS, G6PDH counter, Tb hexokinase) | PfGluPho conf inactive
O=C(Nc1ccnn1C1CCN(C(=O)c2cccnc2)CC1)c1cccc(F)c1	none (no result: HKDC1 inh, Diaph inh CS, G6PDH counter, Tb hexokinase)
Cc1nc2ccccc2c(=O)n1/N=C/c1ccc(O)c(O)c1O	PfG6PD inh 92 (no result: Diaph inh CS, G6PDH counter, Tb hexokinase) | PfGluPho conf 101 | Diaphorase 10uM 97 | Diaphorase 30uM 96
NC(=S)NN=Cc1nccc2c(C(F)(F)C(F)(F)C(F)(F)F)cccc12	none (no result: HKDC1 inh, Diaph inh CS, G6PDH counter, Tb hexokinase)
